Consider two compounds from ChEMBL document CHEMBL6092224, “The Discovery and Preclinical Profile of ALG-000184, a Prodrug of the Potent Hepatitis B Virus Capsid Assembly Modulator ALG-001075” (J Med Chem, 2024).

One may read the Papp A→B as how fast a substance crosses the layer from the apical side. In general, EC50 refers to the concentration needed to bring the measured effect to its halfway point. The IC50 is the point on the concentration scale where inhibition reaches its midpoint. One may read the AUC(0-inf) as the area under the concentration-time curve extrapolated to infinity. In general, clearance refers to the rate of elimination divided by the concentration. In general, half-life refers to how long it takes for the measured level to halve. The Cmax is the maximum level reached in the sampled fluid or tissue.

Data set [1] in a line: Prodrug conversion in high fat diet-fed Beagle dog assessed as formation of N-(3-cyano-4-fluorophenyl)-4-(2-((3-ethynyloxetan-3-yl)amino)-2-oxoacetyl)-1,3,5-trimethyl-1H-pyrrole-2-carboxamide metabolite at 5 mg/kg, po measured for 96 hrs. Conditions: in vivo. It counts as ADME, organism-based, Canis lupus familiaris.
Data set [2] in a line: Apparent permeability across apical to basal side in human Caco-2 cells at 1 uM incubated for 1 hr. The data set is classed as ADME, cell-based. In a few lines:
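Bidirectional transport across Caco-2 cells in HBSS, pH 7.4, 0.1% final DMSO. Compound was tested at 1 or 2 μM for 1 h at 37 °C, 5% CO2. Apical and basal samples gave apparent permeability A→B and B→A, and the efflux ratio.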
Background: Caco-2 monolayers are a common model of the intestinal barrier.

Data set [3] has as its system Mus musculus. The data set can be described thus: Effect on HBeAg level in C57BL/6 mouse infected with AAV-Hepatitis B virus at 15 to 50 mg/kg, po qd for 56 days followed by induction of compound washout period for 14 days. The data set is classed as functional, organism-based. To be noted: dose 15-50 mg/kg, time 70.0 day.
Data set [4] has as its system Hepatitis B virus. Put plainly: Antiviral activity against HBV infected in human HepG2.117 cells by qPCR analysis. The data set is classed as functional, organism-based. In a few lines:
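HepG2.117 cells (integrated genotype D HBV genome, Tet-off promoter; kept in 1 μg/mL doxycycline) were seeded at 20,000 cells/well and given serial compound dilutions (2% DMSO) for 3 days at 37 °C. Lysates were taken in 0.33% NP40. Intracellular HBV DNA was quantified by qPCR and EC50/EC90 derived. For serum shift, 40% human serum was present during incubation. Mean ± SEM, n=3 (serum) or 13.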
On the technique in general: Quantitative PCR measures a nucleic acid by following its amplification.

The target of data set [5] is Multidrug and toxin extrusion protein 1 (Homo sapiens, UniProt Q96FL8). The data set can be described thus: Inhibition of MATE1 (unknown origin) transfected in HEK293 cells. It counts as cell-based. In a few lines:
(§1)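 HEK-293 cells transfected with the uptake transporter; uptake of known probe substrates measured with test compound at eight concentrations (0.0229–50.0 μM or 0.0457–100 μM); inhibition at each concentration used to calculate IC50.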

The nature of data set [6]: Effect on mitochondrial biogenesis in human HepG2 cells upto 10 uM. It counts as toxicity, cell-based. Conditions: hepg2, 10 µM.
For data set [7], the system named is Hepatitis B virus. The data set can be described thus: Antiviral activity against HBV infected in human primary hepatocyte cells assessed as decrease in HBeAg level pre-infected cells with virus followed by compound treatment for 3 days and subsequent replacement of medium with compound measured after 4 days by CLIA. The data set is classed as functional, organism-based.

Data set [8] in a line: AUC (infinity) in C57BL/6J mouse at 1 mg/kg, iv by LC-MS/MS analysis. The data set is classed as ADME, organism-based. Conditions: in vivo. In a few lines:
(§2)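 Single dose to fasted male C57BL6 mice, Sprague-Dawley rats, beagle dogs and cynomolgus monkeys, either IV at 1 mg/kg or PO as a solution at 5 mg/kg, in 80% PEG 400 in water. Plasma concentrations were measured by LC-MS/MS. PK parameters come from noncompartmental analysis using nominal doses and nominal sampling times.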

Data set [9] deals with Organic anion transporter 3 (Homo sapiens, UniProt Q8TCC7). The data set can be described thus: Inhibition of OAT3 (unknown origin) transfected in HEK293 cells. It counts as cell-based. A digest of the protocol:
as §1

Data set [10] in a line: Oral bioavailability in Cynomolgous monkey at 5 mg/kg by LC-MS/MS analysis. The data set is classed as ADME, organism-based, Macaca fascicularis. Conditions: cynomolgus monkey, in vivo. In a few lines: (§3)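 Fasted male C57BL6 mice, Sprague–Dawley rats, beagle dogs, cynomolgus monkeys; single IV dose 1 mg/kg or PO solution 5 mg/kg in 80% PEG 400 in water; plasma concentrations measured, noncompartmental analysis with nominal doses and times; F from PO vs IV AUC.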

The nature of data set [11]: Clearance in Cynomolgous monkey at 1 mg/kg, iv by LC-MS/MS analysis. It counts as ADME, organism-based, Macaca fascicularis. To be noted: cynomolgus monkey, in vivo. A digest of the protocol: as §2
The nature of data set [12]: Clearance in Beagle dog at 1 mg/kg, iv by LC-MS/MS analysis. To be noted: in vivo. It counts as ADME, organism-based, Canis lupus familiaris. A digest of the protocol:
as §2

Data set [13] can be described thus: AUC (infinity) in Cynomolgous monkey at 1 mg/kg, iv by LC-MS/MS analysis. It counts as ADME, organism-based, Macaca fascicularis. Conditions: cynomolgus monkey, in vivo. A digest of the protocol: as §2
A short description of data set [14]: Metabolic stability in Cynomolgous monkey hepatocytes assessed as half life at 1 uM incubated upto 180 mins. To be noted: cynomolgus monkey.
For a further data set, the target named is Cytochrome P450 3A4 (Homo sapiens, UniProt P08684). The data set can be described thus: Induction of CYP3A4 (unknown origin) in human hepatocytes upto 30 uM. The data set is classed as ADME, cell-based, Hepatocyte.
Sequence of Cytochrome P450 3A4 (P08684 whole entry): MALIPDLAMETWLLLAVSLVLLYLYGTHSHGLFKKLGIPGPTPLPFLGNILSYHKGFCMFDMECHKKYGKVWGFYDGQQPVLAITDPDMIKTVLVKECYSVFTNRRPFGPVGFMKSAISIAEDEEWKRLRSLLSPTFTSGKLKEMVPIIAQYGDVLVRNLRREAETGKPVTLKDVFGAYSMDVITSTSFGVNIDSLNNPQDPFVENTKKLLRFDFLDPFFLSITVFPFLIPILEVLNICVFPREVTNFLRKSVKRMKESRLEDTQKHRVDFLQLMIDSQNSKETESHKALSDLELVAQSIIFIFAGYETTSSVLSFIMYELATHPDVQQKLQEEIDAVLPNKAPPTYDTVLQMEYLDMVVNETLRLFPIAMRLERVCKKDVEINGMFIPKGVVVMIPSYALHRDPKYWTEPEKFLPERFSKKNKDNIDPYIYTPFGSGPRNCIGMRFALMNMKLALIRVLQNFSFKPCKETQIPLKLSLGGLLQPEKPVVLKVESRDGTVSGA
A further data set has as its target T1, Cytochrome P450 2B6 (Homo sapiens, UniProt P20813).
T1 sequence (P20813 whole entry): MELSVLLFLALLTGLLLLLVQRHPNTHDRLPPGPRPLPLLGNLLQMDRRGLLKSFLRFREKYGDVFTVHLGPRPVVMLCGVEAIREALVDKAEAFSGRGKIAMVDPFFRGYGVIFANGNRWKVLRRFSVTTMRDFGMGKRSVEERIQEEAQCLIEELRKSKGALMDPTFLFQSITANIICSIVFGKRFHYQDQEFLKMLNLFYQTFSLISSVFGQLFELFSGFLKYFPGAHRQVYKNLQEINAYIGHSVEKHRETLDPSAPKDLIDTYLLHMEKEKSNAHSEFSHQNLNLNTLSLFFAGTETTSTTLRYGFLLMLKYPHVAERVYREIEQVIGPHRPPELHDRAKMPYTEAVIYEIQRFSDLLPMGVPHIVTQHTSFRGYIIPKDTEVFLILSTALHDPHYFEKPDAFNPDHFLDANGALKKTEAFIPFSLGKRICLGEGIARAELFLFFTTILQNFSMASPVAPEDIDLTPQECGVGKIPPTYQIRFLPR
Put plainly: Induction of CYP2B6 (unknown origin) in human hepatocytes upto 30 uM. The data set is classed as ADME, cell-based, Hepatocyte.

The subject of a further data set is Cav1.2. The data set can be described thus: Inhibition of Cav1.2 (unknown origin) expressed in mammalian cells at 10 uM by automated patch-clamp method. To be noted: mammalian cells expressing Cav1.2. It counts as toxicity, cell-based, Homo sapiens. In a few lines:
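Currents of hERG, Nav1.5 or Cav1.2 channels expressed in mammalian cells recorded by automated patch clamp (QPatch 48) at room temperature.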
Background: In patch-clamp work, channel activity is measured electrically.

Data set [15] can be described thus: Oral bioavailability in Sprague-Dawley rat at 5 mg/kg by LC-MS/MS analysis. The data set is classed as ADME, organism-based. Conditions: in vivo. In a few lines:
as §3

Data set [16] in a line: Toxicity in C57BL/6 mouse infected with AAV-Hepatitis B virus assessed as change in body weight at 15 to 50 mg/kg, po qd for 56 days followed by induction of compound washout period for 14 days. Conditions: in vivo, 1680 h, dose 15-50 mg/kg, time 70 day. It counts as organism-based.
Data set [17] is described as follows: Oral bioavailability in C57BL/6J mouse at 5 mg/kg by LC-MS/MS analysis. It counts as ADME, organism-based. To be noted: in vivo. A digest of the protocol: as §3
A short description of data set [18]: Effect on mitochondrial activity in human HepG2 cells upto 10 uM. The data set is classed as toxicity, cell-based. To be noted: hepg2, 10 µM.
Data set [19] in a line: Cmax in Sprague-Dawley rat at 5 mg/kg, po by LC-MS/MS analysis. The data set is classed as ADME, organism-based. To be noted: in vivo. A digest of the protocol: as §2
For data set [20], the system named is Mus musculus. The data set can be described thus: Effect on HBsAg level in C57BL/6 mouse infected with AAV-Hepatitis B virus at 15 mg/kg, po bid for 56 days followed by induction of compound washout period for 14 days. It counts as functional, organism-based. To be noted: time 70.0 day.
For data set [21], the system named is Mus musculus. The data set can be described thus: Effect on HBeAg level in C57BL/6 mouse infected with AAV-Hepatitis B virus at 15 mg/kg, po bid for 56 days followed by induction of compound washout period for 14 days. It counts as functional, organism-based. To be noted: time 70.0 day.
Data set [22] can be described thus: Toxicity in C57BL/6 mouse infected with AAV-Hepatitis B virus assessed as change in ALT level at 15 mg/kg, po bid for 56 days followed by induction of compound washout period for 14 days. Conditions: in vivo, 1680 h, time 70 day. The data set is classed as organism-based.

The source made the active and inactive calls. The calls are words filed in the database; no cut-off is given here. Where only a bound is given, the exact number is not on record here.

Sequence of Organic anion transporter 3 (Q8TCC7 whole entry): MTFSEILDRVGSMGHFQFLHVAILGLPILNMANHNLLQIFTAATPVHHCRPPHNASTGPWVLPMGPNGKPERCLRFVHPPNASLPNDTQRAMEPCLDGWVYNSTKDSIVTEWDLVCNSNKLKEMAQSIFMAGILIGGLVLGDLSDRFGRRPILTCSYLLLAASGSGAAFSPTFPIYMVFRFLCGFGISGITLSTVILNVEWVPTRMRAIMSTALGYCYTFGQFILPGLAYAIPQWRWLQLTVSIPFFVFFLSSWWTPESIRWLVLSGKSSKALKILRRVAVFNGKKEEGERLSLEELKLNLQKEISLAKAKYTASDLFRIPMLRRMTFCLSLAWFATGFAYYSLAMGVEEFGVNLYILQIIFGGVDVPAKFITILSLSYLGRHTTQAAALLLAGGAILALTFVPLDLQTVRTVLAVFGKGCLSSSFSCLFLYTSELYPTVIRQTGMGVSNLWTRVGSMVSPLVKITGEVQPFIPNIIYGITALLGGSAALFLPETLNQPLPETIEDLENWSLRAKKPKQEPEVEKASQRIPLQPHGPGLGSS
Sequence of Multidrug and toxin extrusion protein 1 (Q96FL8 whole entry): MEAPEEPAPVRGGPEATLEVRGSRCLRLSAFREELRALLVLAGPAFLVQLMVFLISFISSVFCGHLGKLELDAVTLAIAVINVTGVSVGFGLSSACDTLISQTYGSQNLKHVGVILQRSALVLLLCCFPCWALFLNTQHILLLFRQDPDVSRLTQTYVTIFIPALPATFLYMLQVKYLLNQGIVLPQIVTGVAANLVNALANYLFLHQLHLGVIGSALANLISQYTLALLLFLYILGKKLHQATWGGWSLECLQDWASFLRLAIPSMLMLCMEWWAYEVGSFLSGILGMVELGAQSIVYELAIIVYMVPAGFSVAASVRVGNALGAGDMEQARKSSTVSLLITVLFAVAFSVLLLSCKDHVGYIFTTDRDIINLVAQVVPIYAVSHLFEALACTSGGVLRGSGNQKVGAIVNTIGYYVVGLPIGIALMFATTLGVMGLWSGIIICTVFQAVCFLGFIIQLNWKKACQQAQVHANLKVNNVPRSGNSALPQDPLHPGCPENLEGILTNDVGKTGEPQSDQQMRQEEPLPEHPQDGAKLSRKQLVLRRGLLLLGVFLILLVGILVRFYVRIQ

In the case of `C#CC1(N(COP(=O)([O-])[O-])C(=O)C(=O)c2c(C)c(C(=O)Nc3ccc(F)c(C#N)c3)n(C)c2C)COC1.[Na+].[Na+]`, in data set [1], the Drug metabolism result is reported as “metabolite_detected”.
`C#CC1(NC(=O)C(=O)c2c(C)c(C(=O)Nc3ccc(F)c(C#N)c3)n(C)c2C)COC1`: the apparent permeability from apical to basolateral (Papp A→B) at 1 h, 1 µM in [2] came out at 1.8 ×10⁻⁶ cm/s. Also, the outcome in the data set on Mus musculus [3], with Mus musculus [20] and with Mus musculus [21] was inactive. Moreover, the EC50 with Hepatitis B virus [4] is 0.63 nM; with Hepatitis B virus [7], 10.5 nM. The IC50 in data set [5] is > 11800 nM; in data set [9] it was > 11800 nM; in the data set with Cav1.2, > 10000 nM. Moreover, the Activity entry is “Non-toxic” in data set [6]; “Not_active” at Cytochrome P450 3A4; “Not_active” on Cytochrome P450 2B6; “Non-toxic” in [16]; “Non-toxic” in data set [18]; “Non-toxic” in data set [22]. For the same compound, the results for the total exposure AUC(0-inf) in data set [8] and in data set [13] were 1390 ng·h/mL and 2240 ng·h/mL, respectively. For the same compound, the bioavailability in [10] came out at 19.6%; in [15] it was 62.8%; in data set [17], 115%. The values for the clearance in [11] and in data set [12] were 7.89 mL/min/kg and 1.97 mL/min/kg, respectively. Moreover, the half-life at 1 µM in data set [14] is > 6 h. The compound further showed a maximum concentration (Cmax) in data set [19] of 1830 ng/mL.
